# Source: ChEMBL document CHEMBL1143825, “Evolution of resistant M414T mutants among hepatitis C virus replicon cells treated with polymerase inhibitor A-782759” (Antimicrob Agents Chemother, 2007)
# Calls of active or inactive are those of the source. The rule behind the calls is not given here.
# Assays:
# Hepatitis C virus [1] = test: Inhibition of RNA copy numbers in HCV 1b-N replicon cells with NS5B M414T mutant at EC50 after 4 days; type: functional, Hepacivirus hominis, genotype 1b strain N; set-up: scale not given: the % may be the effect or the level left
# Outline: (§1)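 1b-N replicon cells treated with compound for 4 days, with a no-compound control. Total RNA was extracted and HCV RNA copy number quantified by TaqMan real-time RT-PCR, normalised per 1 pg total RNA.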
# Hepatitis C virus [2] = test: Inhibition of RNA copy numbers in HCV 1b-N replicon cells with NS5B M414T mutant at 10 times EC50 after 4 days; type: functional, Hepacivirus hominis, genotype 1b strain N; set-up: scale not given: the % may be the effect or the level left; outline: as §1
# Hepatitis C virus [3] = test: Inhibition of RNA copy numbers in HCV 1b-N replicon cells with NS5B M414T mutant at 100 times EC50 after 4 days; type: functional, Hepacivirus hominis, genotype 1b strain N; set-up: scale not given: the % may be the effect or the level left; outline: as §1
# Hepatitis C virus [4] = test: Antiviral activity against HCV 1b-N; type: functional, organism-based, Hepacivirus hominis; conditions: genotype 1b strain N
# Outline: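 1b-N subgenomic replicon cells, grown in DMEM with 10% FBS, blasticidin and G418, seeded at 4,000 cells/well with eight serial compound dilutions. Replicon RNA copy number was quantified by TaqMan real-time RT-PCR, and EC50 was taken as the concentration giving 50% inhibition of copy number.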
# Hepatitis C virus [5] = test: Decrease in NS5B M414T mutant in HCV 1b-N replicon cells treated with 70 nM assessed as mutant level after drug withdrawal on day 4 and measured at day 18 and 28; type: functional, Hepacivirus hominis, genotype 1b strain N; set-up: scale not given: the % may be the effect or the level left
# Outline: (§2)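 Replicon cells, 2 × 10⁵ per 10-cm dish, received inhibitor for 4 days, then drug was removed and culture continued to day 28, splitting 1:10 at 90% confluence. Cells were trypsinised and PBS-washed before RNA extraction. %M414T was measured by RT, first-round PCR, then allele-specific SYBR green real-time PCR as 100 × M414T/(M414T + wild-type copies), mean of three experiments.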
# Hepatitis C virus [6] = test: Decrease in NS5B M414T mutant in HCV 1b-N replicon cells treated with 70 nM assessed as mutant level after drug withdrawal on day 4 and measured at day 10; type: functional, Hepacivirus hominis, genotype 1b strain N; set-up: scale not given: the % may be the effect or the level left; outline: as §2
# Hepatitis C virus [7] = test: Increase in NS5B M414T mutant levels in HCV 1b-N replicon cells at 7000 nM after 3 days relative to baseline; type: functional, Hepacivirus hominis, genotype 1b strain N
# Outline: (§3)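 1b-N replicon cells, 2 × 10⁴ per well, were exposed to inhibitor for up to 4 days, PBS-washed, and total RNA extracted. RNA was reverse transcribed at 50°C for 50 min, then NS5B was amplified by first-round PCR for 25 cycles. Allele-specific SYBR green real-time PCR used M414-wild-type or T-specific antisense primers. %M414T = 100 × M414T/(M414T + wild-type copies), mean of three experiments.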
# Hepatitis C virus [8] = test: Increase in NS5B M414T mutant levels in HCV 1b-N replicon cells at 700 nM after 3 days relative to baseline; type: functional, Hepacivirus hominis, genotype 1b strain N; outline: as §3
# Hepatitis C virus [9] = test: Increase in NS5B M414T mutant levels in HCV 1b-N replicon cells at 70 nM after 3 days relative to baseline; type: functional, Hepacivirus hominis, genotype 1b strain N; outline: as §3
# Hepatitis C virus [10] = test: Increase in NS5B M414T mutant levels in HCV 1b-N replicon cells at 7000 nM after 2 days relative to baseline; type: functional, Hepacivirus hominis, genotype 1b strain N; outline: as §3
# Hepatitis C virus [11] = test: Increase in NS5B M414T mutant levels in HCV 1b-N replicon cells at 700 nM after 2 days relative to baseline; type: functional, Hepacivirus hominis, genotype 1b strain N; outline: as §3
# Hepatitis C virus [12] = test: Increase in NS5B M414T mutant levels in HCV 1b-N replicon cells at 70 nM after 2 days relative to baseline; type: functional, Hepacivirus hominis, genotype 1b strain N; outline: as §3
# Hepatitis C virus [13] = test: Increase in NS5B M414T mutant levels in HCV 1b-N replicon cells at 700 nM after 4 days relative to baseline; type: functional, Hepacivirus hominis, genotype 1b strain N; outline: as §3
# Hepatitis C virus [14] = test: Increase in NS5B M414T mutant levels in HCV 1b-N replicon cells at 7000 nM after 4 days relative to baseline; type: functional, Hepacivirus hominis, genotype 1b strain N; outline: as §3
# Hepatitis C virus [15] = test: Increase in NS5B M414T mutant levels in HCV 1b-N replicon cells at 70 nM after 4 days relative to baseline; type: functional, Hepacivirus hominis, genotype 1b strain N; outline: as §3
# Hepatitis C virus [16] = test: Decrease in NS5B M414T mutant in HCV 1b-N replicon cells treated with 700 nM assessed as mutant level after drug withdrawal on day 4 and measured at day 10; type: functional, Hepacivirus hominis, genotype 1b strain N; set-up: scale not given: the % may be the effect or the level left; outline: as §2
# Hepatitis C virus [17] = test: Decrease in NS5B M414T mutant in HCV 1b-N replicon cells treated with 700 nM assessed as mutant level after drug withdrawal on day 4 and measured upto day 28; type: functional, organism-based; conditions: Hepacivirus hominis; genotype 1b strain N; outline: as §2
# Hepatitis C virus [18] = test: Decrease in NS5B M414T mutant in HCV 1b-N replicon cells treated with 7000 nM assessed as mutant level after drug withdrawal on day 4 and measured upto day 28; type: functional, organism-based; conditions: Hepacivirus hominis; genotype 1b strain N; outline: as §2
SMILES,Activity (Hepatitis C virus [1]) [%],Activity (Hepatitis C virus [2]) [%],Activity (Hepatitis C virus [3]) [%],EC50 (Hepatitis C virus [4]) [nM],Activity (Hepatitis C virus [5]) [%],Activity (Hepatitis C virus [6]) [%],Activity (Hepatitis C virus [7]) [%],Activity (Hepatitis C virus [8]) [%],Activity (Hepatitis C virus [9]) [%],Activity (Hepatitis C virus [10]) [%],Activity (Hepatitis C virus [11]) [%],Activity (Hepatitis C virus [12]) [%],Activity (Hepatitis C virus [13]) [%],Activity (Hepatitis C virus [14]) [%],Activity (Hepatitis C virus [15]) [%],Activity (Hepatitis C virus [16]) [%],Activity (Hepatitis C virus [17]),Activity (Hepatitis C virus [18])
COc1ccc2c(O[C@@H]3C[C@H]4C(=O)N[C@]5(C(=O)O)C[C@H]5/C=C\CCCCC[C@H](NC(=O)OC5CCCC5)C(=O)N4C3)cc(-c3csc(NC(C)C)n3)nc2c1 [CILUPREVIR],37,99,99,4,,,,,,,,,,,,,,
NC(=O)COc1ccc2c(c1)S(=O)(=O)N=C(c1c(O)c3ccccc3n(NC3CCC3)c1=O)N2,58,93,99,70,0.3,0.9,56,28,2.5,12.6,4,0.8,26,60,2.5,4,inactive,inactive
